Only a sample is shown.
Apaf-1 act – activates human Apaf-1 apoptosome; 330,000 tested, 0.31% active; activity change, negative = activation, % at 20 µM; Apaf-1 apoptosome caspase-3 activation, DEVD-Rh110 fluorescence; active compounds read low;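 active = activity change at or below -40% at 20 µM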
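system = biochemical Apaf-1 apoptosome reconstitution | buffer or medium = 20 mM HEPES pH 7.5 with CHAPS, BSA | also added = dATP and cytochrome c as apoptosome triggers, (Z-DEVD)2-Rh110 substrate | incubation = 30 min compound preincubation and 50 min reaction, both room temperature | measured by = fluorescence, 540 nm emission, 480 nm excitation | read-out basis = Caspase-3 cleavage activity downstream of Apaf-1 activation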
Rh110 interf act – counter-screen for Apaf-1 activators: fluorescence interference; 980 tested, under 10 active; shares compounds with Apaf-1 act; AID 504616; fluorescence interference (activity change), % at 20 µM, hits read low; Rh110 fluorescence interference, quenched caspase reaction, Ex480/Em540;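 active = mean activity change at or below -40% when tested at 20 µM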
Apaf-1 act conf – confirmation of human Apaf-1 activators | shares compounds with Apaf-1 act | reconstituted apoptosome caspase-3 activity, DEVD-Rh110 fluorescence; active compounds read low | AID 504617 | activity change, negative = activation, % at 20 µM | 980 tested, 5% active;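 active = mean activity change at or below -40%, meaning activation of 40% or more, at 20 µM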
The depositor's hits bear a star; · = no result shown.

SMILES	Apaf-1 act	Rh110 interf act	Apaf-1 act conf
COc1ccc(S(=O)(=O)N2CCCCCC2)cc1C(=O)N(C)Cc1c(F)cccc1Cl	43	·	·
COc1cc(/C=N/NC(=O)c2ccncc2)ccc1OCC(=O)Nc1cccc([N+](=O)[O-])c1	-125*	-2	-24
CC1=NN(c2ccc(Br)cc2)C(=O)/C1=C/c1cccs1	96	·	·
CNC(=O)NCC12CC3CC(CC(C3)C1)C2	-293*	10	10
Cc1cc2cc(CNC(=O)c3ccc(S(=O)(=O)N4CCCCC4)cc3)ccc2n1C	53	·	·
N#Cc1ccc(C23CC4(C2)[C@H](CN(Cc2ccc(-c5ccccc5)cc2)[C@@H]4c2ccccc2)C3c2ccc(C(F)(F)F)cc2)cc1 (stereo not given in full)	45	·	·
COCCN(C(=O)COC(=O)/C=C/c1ccc(C(F)(F)F)cc1)c1c(N)n(Cc2ccccc2)c(=O)[nH]c1=O	44	·	·
O=C(c1ccc(S(=O)(=O)N2CCCC2)cc1)N(c1ccc(F)cc1)C1C=CS(=O)(=O)C1 (stereo not given)	-314*	3	11
CCC1=NNc2cccc3c(OC)ccc1c23	52	·	·
COc1cc(Cn2c(N)c(C#N)c3nc4ccccc4nc32)cc(OC)c1	58	·	·
Cc1cccc(S(=O)(=O)C(C#N)c2nc3ccccc3nc2N2CCCC2)c1 (stereo not given)	55	·	·
COc1cc(NC(C)CCCN)c2ncccc2c1 (stereo not given)	92	·	·
CCN(CC)CCN(C(=O)c1ccc2c(c1)CCCC2)c1nc2ccc(OC)cc2s1	61	·	·
Cc1[nH]n(-c2ccccc2)c(=O)c1C(C[N+](=O)[O-])c1ccc(Br)cc1 (stereo not given)	87	·	·
O=C1Nc2ccccc2Nc2ccc([N+](=O)[O-])cc21	43	·	·
C#CCOCCOCCOCCNc1nc(N2CCN(C(=O)[C@H]([C@@H](C)CC)n3cc([C@@H](N)CO)nn3)CC2)nc(N2CCN(C(=O)[C@H](Cc3cc4ccccc4[nH]3)n3cc([C@@H](N)Cc4ccc(O)cc4)nn3)CC2)n1	57	·	·
O=c1cc(-c2cccc([N+](=O)[O-])c2)[nH][nH]1	68	·	·
COc1ccc(CN(C)C(=O)c2cc(S(=O)(=O)NCc3ccccc3)ccc2C)c(OC)c1	61	·	·
O=c1[nH]c(Nc2ccccc2)cc2ccccc12	96	·	·
C=C(C)C(=O)Nc1ccc(OC(F)(F)C(F)F)c(NC(=O)C(=C)C)c1	-85*	4	-21
Cc1ccc(N(CC(N)=O)C2SC(=O)N(C)C2=O)cc1 (stereo not given)	-488*	8	12
N#CCCS(=O)(=O)c1ccc(N)cc1	-61*	0	5
O=C1Nc2ccccc2N(O)N1c1cc(-c2cccc(Cl)c2)no1	-88*	-9	14
O=C1c2ccccc2C(=O)c2[nH]c(=O)[nH]c21	80	·	·
CN1CCN(c2ccc(NC(=O)c3ccc(-c4ccc(Cl)cc4)o3)cc2)CC1	65	·	·
SMILES	Apaf-1 act	Rh110 interf act	Apaf-1 act conf
O=C(NC1=C(NC2CCS(=O)(=O)C2)C(=O)c2ccccc2C1=O)c1ccccc1 (stereo not given)	88	·	·
COc1ccc2[nH]c3c(=O)n(/N=C/c4ccc(OC)c(CN5CCCC5)c4)c(C)nc3c2c1	43	·	·
NC(=O)N(CCC(=O)O)c1ccccc1	-47*	-12	-17
COC(=O)C(CCCCNC(=O)c1ccc([N+](=O)[O-])cc1)NC(=O)c1ccc([N+](=O)[O-])cc1 (stereo not given)	-48*	8	13
O=C(N/N=C/c1c(F)cccc1Cl)C1CC1	-142*	-4	8
COc1ccccc1-c1sc2ccccc2c1-c1ccc(OCCN2CCCCC2)cc1	62	·	·
O=c1[nH]c(N2CCOCC2)cc2ccccc12	93	·	·
CCN(CC(=O)Nc1cc(S(=O)(=O)N2CCOCC2)ccc1Cl)Cc1ccccc1	42	·	·
O=C1C(=O)N(CCN2CCOCC2)C(c2ccc([N+](=O)[O-])cc2)/C1=C(/O)c1ccc2c(c1)OCO2 (stereo not given)	-319*	-7	12
Cc1ccc2cc(C(c3nnnn3CC3CCCO3)N3CCc4ccccc4C3)c(=O)[nH]c2c1 (stereo not given)	87	·	·
COC(=O)c1[nH]c(=O)c2ccccc2c1O	91	·	·
NC(N)=NC(N)=Nc1cccc2ccccc12	83	·	·
Cc1cc(C)c(C#N)c(SCC(=O)Nc2nonc2N)n1	64	·	·
O=C(CSc1nnc(-c2ccc(F)cc2)n1CC1CCCO1)NCc1ccco1 (stereo not given)	54	·	·
Cc1ccc(NC(=O)C2CCCN2C(=O)NC2CCCCC2)cc1C (stereo not given)	-120*	13	9
CC(=O)C1=C(O)C(=O)N(CCc2c[nH]c3ccccc23)C1c1ccco1 (stereo not given)	43	·	·
CCc1ccc(CNc2ccc(O)cc2)cc1	96	·	·
CS(=O)c1nc(-c2ccc(Br)cc2)cc(-c2ccccc2)c1C#N (stereo not given)	55	·	·
CCN1CCN(Cc2ccc(NC(=O)c3cc(NC(=O)c4cncc(-c5ccc(C#N)cc5)c4)cc(OC)c3)cc2C(F)(F)F)CC1	54	·	·
COc1ccc(NC(=O)[C@@H]2[C@@H]3C(=O)N(C4CCCCC4)C(=O)[C@@H]3C3c4ccccc4C=CN32)cc1 (stereo not given in full)	51	·	·
CCSc1nsc(NC(=O)Nc2ccc(F)cc2F)n1	-95*	6	16
O=C(COC(=O)Cc1ccsc1)Nc1ccc(F)cc1Cl	-52*	-7	10
CCOc1ccccc1N1CSC2=C(C#N)C(c3c(OC)ccc4ccccc34)CC(=O)N2C1 (stereo not given)	41	·	·
CC(=O)Nc1ccc(S(=O)(=O)NC2=C(N3CCN(c4ccc(F)cc4)CC3)C(=O)c3ccccc3C2=O)cc1	64	·	·
O=C(C1CCCCC1)N(Cc1ccccc1)c1ccccn1	-154*	-5	2
SMILES	Apaf-1 act	Rh110 interf act	Apaf-1 act conf
Oc1cc(NCCN2CCOCC2)cc2cccnc12	92	·	·
CCN(CC)c1ccc(N=C2C(=O)Nc3ccccc32)cc1	47	·	·
O=C(COc1ccc2c3c(c(=O)oc2c1)CCC3)N1CCN(c2ccc(F)cc2)CC1	42	·	·
COc1ccc(-c2sc3cc4c(cc3c2-c2ccc(OCCN3CCCCC3)cc2)OCO4)cc1	59	·	·
COC(=O)C1=C(N)OC2=C(C(=O)CC(C)(C)C2)C1c1cccnc1 (stereo not given)	-308*	6	12
COC1=C(Nc2ccc(C)cc2)C(=O)c2ccccc2C1=O	61	·	·
CCCCN1CC[C@H]2C=CC[C@@H](C(=O)N3CCOCC3)[C@H]2C1=O	-437*	·	·
COC1=CC(=O)c2ccccc2C1=O	79	·	·
CC1(OC(=O)c2ccc(Cl)nc2)C(=O)C=C2C=C3CCCN3C=C2C1=O (stereo not given)	44	·	·
O=S(=O)(Nc1cccc(-c2nc3cccnc3s2)c1)c1ccc2c(c1)OCCO2	-104*	2	10
CCn1cc(CN2CCC(n3nccc3NC(=O)Cc3ccccc3)CC2)cn1	-53*	0	9
